MrgX1 agonist: activates human MrgX1 receptor signaling; Q96LB2; MrgX1-HEK293 cells, Fluo-4 calcium fluorescence, agonist mode; stronger effect = higher value; B-score at 10 µM; 310,000 compounds, 0.44% hits; AID 588627;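 active = calcium response B-score plate-corrected fluorescence ratio at least 3 library SD, with starting fluorescence B-score inside 5 SD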
Target sequence (Q96LB2 whole entry, looked up): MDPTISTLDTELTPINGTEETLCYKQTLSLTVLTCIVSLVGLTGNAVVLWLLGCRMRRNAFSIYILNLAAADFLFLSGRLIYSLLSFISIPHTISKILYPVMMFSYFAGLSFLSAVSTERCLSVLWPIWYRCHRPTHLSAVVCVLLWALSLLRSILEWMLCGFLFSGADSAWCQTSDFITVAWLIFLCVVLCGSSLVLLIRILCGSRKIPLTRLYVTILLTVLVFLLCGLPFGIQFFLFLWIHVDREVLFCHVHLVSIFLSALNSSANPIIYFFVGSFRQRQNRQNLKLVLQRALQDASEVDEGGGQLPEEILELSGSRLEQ
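Material: MrgX1-expressing HEK293 cells; input: 15,000 cells per well; doses: test compound given as first of three sequential additions; schedule: overnight plating before 1 h dye loading; technique: Fluo-4 NW calcium-flux fluorescence, kinetic read; evaluation: baseline-normalised fluorescence change ratio, B-scored; control set: plate-wise positive and negative controls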
RGS4 block: inhibitors of human RGS4; B-score at 10 µM; HEK293 M3R/RGS4 inducible, Fluo-4 calcium flux; stronger effect = higher value; triggered by carbachol at its EC20; P49798; 310,000 compounds, 0.45% hits;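 active = B-score, a plate-corrected calcium signal, over three deviations above library mean, with baseline fluorescence within five deviations of library mean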;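 note: RGS4 expression induced by doxycycline in cells with stable M3 receptor; B-score is computed from the integrated fluorescence ratio over baseline after carbachol; higher B-score means a larger calcium signal and so more RGS4 inhibition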
Target sequence (P49798 whole entry, looked up): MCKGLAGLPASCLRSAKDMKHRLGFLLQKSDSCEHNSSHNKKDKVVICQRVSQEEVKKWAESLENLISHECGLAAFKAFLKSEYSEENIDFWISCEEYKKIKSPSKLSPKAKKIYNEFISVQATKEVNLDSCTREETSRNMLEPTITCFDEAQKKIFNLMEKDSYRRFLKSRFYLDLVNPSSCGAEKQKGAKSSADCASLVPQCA
RGS4 pot: potentiators or activators of RGS4; HEK293 M3R/inducible RGS4, carbachol calcium flux Fluo4; stronger effect = lower value; B-score at 10 µM; 310,000 compounds, 0.92% hits;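 active = B-score of the integrated calcium signal more than 4 SD below the library mean, with starting fluorescence not abnormally high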;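 note: negative B-score means reduced calcium response which marks RGS4 activation or potentiation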
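System – HEK293 FlpIn-TREx cells, stable M3R, doxycycline-inducible RGS4 · Reagent – ECmax carbachol challenge · Times – compound preincubation 20 min at room temperature before agonist · Technique – Fluo4 fluorescence kinetic imaging of calcium · Measure – B score of integrated Fluo4 ratio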
MrgX1 antag: antagonists of human MrgX1 receptor; 310,000 compounds, 1.3% hits; B-score at 10 µM; MRGX1-HEK293 calcium flux, Fluo-4, BAM8-22 antagonism; stronger effect = lower value; Q96LB2;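 active = calcium-response B-score plate-corrected more than 3 library SD below zero, starting fluorescence within 5 deviations, no agonist response on first addition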;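 note: peak minus trough fluorescence over baseline after final BAM8-22 challenge near maximal dose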
MrgX1 PAM: human MrgX1 positive allosteric modulation, primary screen; Q96LB2; MrgX1-HEK293, Fluo-4 calcium flux, FDSS; stronger effect = higher value; AID 588675; 310,000 compounds, 0.63% hits; B-score at 10 µM;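 active = plate-corrected calcium response at least 3 library SD above typical, normal starting fluorescence, not activating the receptor alone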;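 note: compound read alongside a low EC10 to EC30 dose of BAM8-22 agonist; peak minus trough fluorescence over baseline measured at the second addition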
MrgX1 antag conf: confirmation of human MrgX1 receptor antagonists; shares compounds with MrgX1 antag; MrgX1-HEK293, BAM8-22 calcium flux, Fluo-4; stronger effect = lower value; remaining BAM8-22 calcium response % of control (stronger effect = lower value), % at 10 µM; 2,300 compounds, 19% hits;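 active = remaining agonist calcium response no higher than 100% minus 3 SD of agonist-only control wells, with starting fluorescence near control levels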;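 note: agonist BAM8-22 given at a near maximal EC90 to ECmax level; peak minus minimum fluorescence divided by baseline after agonist addition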
HEK293 Ca flux: MrgX1 antagonist counter-screen hit in parental HEK293 cells | shares compounds with MrgX1 antag | Fluo-4 calcium fluorescence, FDSS | fluorescence ratio F(max-min)/F0 at 10 µM | 4,000 compounds, 2% hits | AID 624111;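 active = duplicate-averaged calcium fluorescence ratio at least three times the standard deviation of buffer wells, a nonspecific response in parental cells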
HEK293 Ca counter: activity in parental HEK293 cells without MrgX1; shares compounds with MrgX1 antag; parental HEK293 calcium flux, Fluo-4 fluorescence ratio; stronger effect = higher value; fluorescence ratio F(max-min)/F0 at 10 µM; 4,000 compounds, 0.4% hits;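 active = calcium fluorescence ratio, averaged over duplicates, at least 3 SD of the buffer-well ratio, meaning a nonspecific response in receptor-free cells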;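 note: untransfected parental HEK293 lacking MrgX1 used as counterscreen for MrgX1 allosteric activators; fluorescence change taken during the second addition on a kinetic imager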
HEK293 Ca cntr2: counter-screen for MrgX1 activators: effect in parental HEK293 cells | fluorescence ratio F(max-min)/F0 at 10 µM | Fluo-4 calcium fluorescence (FDSS); stronger effect = higher value | shares compounds with MrgX1 antag | 4,000 compounds, 8.7% hits;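 active = calcium fluorescence ratio at least three times the spread of buffer wells, meaning a non-specific response in parental cells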
Active calls of the source: *; i = inactive; · = no result shown. This is a sample that favours compounds with a hit; in the whole collection about 3.5% have one here.

SMILES | MrgX1 agonist | RGS4 block | RGS4 pot | MrgX1 antag | MrgX1 PAM | MrgX1 antag conf | HEK293 Ca flux | HEK293 Ca counter | HEK293 Ca cntr2
NCCSC1CC(=O)N(c2ccc(Cl)c(Cl)c2)C1=O (stereo not given) | i | i | i | i | i | · | · | · | ·
O=S(=O)(NCCN1CCCC1)c1ccc(Cl)cc1 | i | i | i | -4.8* | i | i | i | i | i
CCOc1ccc(/C=C/C(=O)c2c(O)cc(C)oc2=O)cc1 | i | i | i | i | i | · | · | · | ·
C=CCn1c(SCC(=O)N(C)c2c(N)n(Cc3ccccc3)c(=O)[nH]c2=O)nnc1-c1ccccc1OC | i | i | i | i | i | · | · | · | ·
O=C1CCCC2=C1Sc1ccccc1N2 | i | i | i | -4.8* | i | i | i | i | i
COc1cc(/C=N/c2oc(C)c(C)c2C#N)cc(Br)c1O | i | i | i | i | i | · | · | · | ·
NC(=O)c1cccc(CS(=O)(=O)c2ccc(Cl)cc2)c1 | i | i | i | i | i | · | · | · | ·
COC(=O)C1=C(C)N(c2ccc(OC)cc2)C(C)=C(C(=O)OC)C1c1ccccc1 | i | i | i | i | i | · | · | · | ·
CC(=O)c1cc(C#N)c(N2CCOCC2)nc1C | i | i | i | -4.6* | i | i | i | i | i
O=C(Cc1c(O)c2ccccc2[nH]c1=O)NC1CCCCCCC1 | i | i | i | -8.4* | i | i | i | i | i
CC1CN(C(=S)NC2CCCC2)CC(C)O1 (stereo not given) | i | i | i | i | i | · | · | · | ·
CN(CCOc1ccccc1)CC(=O)Nc1cccc(C#N)c1 | i | i | i | i | i | · | · | · | ·
CCOC(=O)COc1ccc(S(=O)(=O)NCC2CCCO2)cc1 (stereo not given) | i | i | i | -4.7* | i | i | i | i | i
CCCOC(=O)c1ccc(NC(=O)CC(C)(C)C)cc1 | i | i | i | -4.5* | i | i | i | i | i
COCCCNC(=O)C1CC(=O)N(C2CCCC2)C1 (stereo not given) | i | i | i | -4.8* | i | i | i | i | i
Cc1cccc(C(=O)Nc2ccc(NC(=O)CN3CCOCC3)cc2)c1 | i | i | i | i | i | · | · | · | ·
Cn1ncc(Br)c1C(=O)NC1CCCCCCC1 | · | i | i | · | · | · | · | · | ·
CCCCNc1nc(Nc2ccc(C)c(Cl)c2)c2cnn(C)c2n1 | i | i | i | i | i | · | · | · | ·
O=C(NCC(=O)c1ccccc1)OCc1ccc([N+](=O)[O-])cc1 | i | i | i | i | i | · | · | · | ·
O=C(NCCCn1ccnc1)c1cc(S(=O)(=O)N2CCOCC2)c(Cl)cc1Cl | i | i | i | -5.1* | i | i | i | i | i
CC(C)NC(=O)NC(=O)COC(=O)c1ccc([N+](=O)[O-])cc1Cl | i | i | i | i | i | · | · | · | ·
O=C(CCSc1ccc(Cl)cc1)NC1CCCC1 | i | i | i | i | i | · | · | · | ·
